Compounds with a hit are over-represented: about 2% of the library has one in this group of screens.
ARFGAP1 inh = inhibitors of rat ARFGAP1 GAP activity, primary screen, biochemical, fluorescence polarization, GDP tracer. Arfgap1-stimulated ARF1 GTP hydrolysis, GDP FP detection. 360,000 tested, 0.26% active. inhibition, % at 16.5 µM. AID 651572, 2012. ADP-ribosylation factor GTPase-activating protein 1 (Rattus norvegicus), Q62848;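 active means inhibition above a per-plate limit, mean inhibition of low control wells plus 3 SD, cut at about 25% in these data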
Target sequence (Q62848 1-136 limits assumed): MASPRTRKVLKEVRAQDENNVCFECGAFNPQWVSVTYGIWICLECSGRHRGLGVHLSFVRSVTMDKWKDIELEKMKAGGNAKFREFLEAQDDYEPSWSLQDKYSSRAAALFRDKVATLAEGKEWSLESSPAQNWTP
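Material: rat Arfgap1 catalytic domain, aa 1-136; also added: human ARF1(Δ1-17)-GTP substrate; compound dosing: one concentration, 16.5 µM, DMSO 1.26%; incubation: GTP hydrolysis reaction 2 h at 25 °C; measured by: Tracer-displacement fluorescence polarization with EDTA stop, 620/688 nm; evaluation: % inhibition from polarization; repeats: one replicate per compound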
TDP2 inh = human TDP2 enzyme inhibitors, primary screen, biochemical, epi absorbance, recombinant enzyme; Tyrosyl-DNA phosphodiesterase 2 (Homo sapiens), O95551; T5PNP hydrolysis, p-nitrophenol absorbance 415 nm; inhibition, % at 12.8 µM; 370,000 tested, 0.34% active; AID 720702, 2013;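 active means inhibition above the mean of all tested compounds plus 3 SD, set per campaign, cut at about 25% in these data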
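Test system: Human TDP2 enzyme | Reagent: 5 mM T5PNP | Compound dosing: 12.8 µM single point, 1% DMSO | Incubation: Enzyme reaction with compound for 2 h at 37 °C | Technique: p-Nitrophenol epi absorbance | Read-out: % inhibition relative to enzyme-containing and enzyme-free wells | Benchmarks: High control without enzyme, low control DMSO plus TDP2 | Replicates: Singlicate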
UHRF1 binding = UHRF1 methylated DNA binding inhibitors, primary screen, counter-screen for MBD2 inhibitor project, biochemical, TR-FRET, human UHRF1, single concentration; E3 ubiquitin-protein ligase UHRF1 (Homo sapiens), Q96T88; UHRF1 binding to methylated oligo; inhibition, % at 4.4 µM; 370,000 tested, 0.75% active; AID 687016, 2013;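 further: UHRF1 SRA domain binding a hemimethylated CpG hairpin DNA probe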
ASAP1 GAP inh = inhibitors of human ASAP1 ArfGAP activity, primary screen, biochemical, fluorescence polarization; Arf-GAP with SH3 domain, ANK repeat and PH domain-containing protein 1 (Homo sapiens), …; AID 624377, 2012; ASAP1-stimulated ARF1 GTP hydrolysis, GDP FP detection; 360,000 tested, 0.19% active; inhibition, % at 16.5 µM; in the data active means inhibition above about 25%
MBD2 inh = inhibitors of MBD2 binding to methylated DNA, primary screen, biochemical, TR-FRET, DNA-binding domain, human. MBD2 binding to methylated oligonucleotide. inhibition, % at 4.4 µM. 370,000 tested, 0.31% active. AID 686964, 2013; in the data active means inhibition above about 13%
Target sequence (Q9UBB5 whole entry, looked up, the tested form may be a part): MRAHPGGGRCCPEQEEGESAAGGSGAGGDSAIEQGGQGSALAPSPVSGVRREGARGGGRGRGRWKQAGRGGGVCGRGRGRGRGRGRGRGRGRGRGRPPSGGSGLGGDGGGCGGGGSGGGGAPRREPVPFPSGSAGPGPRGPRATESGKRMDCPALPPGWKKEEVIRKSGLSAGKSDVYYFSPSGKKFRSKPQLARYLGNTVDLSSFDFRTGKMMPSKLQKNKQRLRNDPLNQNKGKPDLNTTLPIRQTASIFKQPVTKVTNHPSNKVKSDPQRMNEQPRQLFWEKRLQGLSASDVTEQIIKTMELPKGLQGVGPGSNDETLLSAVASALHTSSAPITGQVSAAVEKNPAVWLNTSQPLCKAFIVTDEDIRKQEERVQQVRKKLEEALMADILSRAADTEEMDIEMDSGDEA
LEDGF integ inh = blockers of LEDGF/p75-dependent integrase strand transfer – biochemical, TR-FRET, high throughput, primary screen. TR-FRET IN-LEDGF/p75 DNA integration, Eu/Cy5. inhibition, % at 3.7 µM. 370,000 tested, 0.64% active. AID 743269, 2014. HIV-1 integrase (with human LEDGF/p75);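 active means inhibition above the screen-wide mean plus 3 SD, cut at about 13% in these data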;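 further: signal is the Cy5 over europium emission ratio at 671 and 618 nm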
ASAP1 inh confirm = ASAP1 GAP activity inhibitors, confirmation, biochemical, fluorescence polarization, human, triplicate; shares compounds with ASAP1 GAP inh; ASAP1-stimulated Arf1 GTPase, GDP fluorescence polarization; inhibition, % at 16.5 µM; 620 tested, 37% active;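 active means mean inhibition over triplicates exceeds the hit threshold derived for the earlier primary screening run, cut at about 25% in these data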
ARFGAP1 confirm = ARFGAP1 inhibitor hit confirmation, biochemical, fluorescence polarization, triplicate; 890 tested, 30% active; shares compounds with ARFGAP1 inh; ARFGAP1-stimulated ARF1 GTP hydrolysis, GDP tracer FP; inhibition, % at 16.5 µM;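 active means average inhibition over triplicates above the hit cutoff set in the earlier primary screen, cut at about 25% in these data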
UHRF1 ctr MBD2 = UHRF1 methylated DNA binding inhibitors, counter-screen for MBD2 inhibitor project, biochemical, TR-FRET, human UHRF1. inhibition, % at 4.4 µM. AID 720530, 2013. UHRF1 binding to methylated oligonucleotide. 1,000 tested, 25% active. shares compounds with MBD2 inh;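 further: UHRF1 SRA domain binding a labeled hemimethylated CpG hairpin DNA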
MBD2 confirm = inhibitors of MBD2 binding to methylated DNA, confirmation, biochemical, TR-FRET, DNA-binding domain, human; AID 720531, 2013; inhibition, % at 4.4 µM; 1,000 tested, 26% active; shares compounds with MBD2 inh; TR-FRET MBD2-DBD binding to methylated oligonucleotide; in the data active means inhibition above about 14%
TDP2 inh conf = human TDP2 enzyme inhibitors, retest, confirmation, biochemical, epi absorbance, recombinant enzyme. shares compounds with TDP2 inh. absorbance read-out. inhibition, % at 12.8 µM. 1,100 tested, 22% active. AID 743263, 2014; in the data active means inhibition above about 25%
IN multimer up = HIV-1 IN multimer formation enhancers, counter-screen for LEDGF/p75 integration inhibitor project, biochemical, TR-FRET; shares compounds with LEDGF integ inh; TR-FRET HIV-1 integrase multimerization; activation, % at 7.7 µM; 2,000 tested, 17% active; in the data active means activation above about 8.9%
TR-FRET interf = TR-FRET optical interference artefacts, confirmation, artefact control for LEDGF/p75-dependent integration inhibitor project, biochemical, HIV-1 IN multimerization; shares compounds with LEDGF integ inh; TR-FRET optical interference counterscreen; inhibition, % at 7.7 µM; 2,000 tested, under 10 active; AID 1053135, 2014;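 active means inhibition above the mean over all tested compounds plus 3 SD, which no compound reached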
LEDGF integ conf = inhibitors of HIV-1 IN-LEDGF/p75 DNA integration, confirmation, biochemical, TR-FRET. shares compounds with LEDGF integ inh. TR-FRET LEDGF/p75-dependent HIV-1 integration. inhibition, % at 3.7 µM. 2,000 tested, 36% active. AID 1053136, 2014; in the data active means inhibition above about 14%
Hits are given with their value; . = inactive; / = not tested or not shown. Unless noted, no stated cut-off is given here; in the data, active means inhibition above about 21%; inactive means the rest.

SMILES	ARFGAP1 inh	TDP2 inh	UHRF1 binding	ASAP1 GAP inh	MBD2 inh	LEDGF integ inh	UHRF1 ctr MBD2	MBD2 confirm	others
S=C(NCCc1ccccc1)N1Cc2ccc(Br)cc2-n2nncc2C1	26	.	.	.	.	.	/	/	ARFGAP1 confirm=.
S=C(NCCc1ccccc1)N1Cc2cc(Br)ccc2-n2nncc2C1	.	.	.	.	.	.	/	/
CCN1C(=O)C(=C2C=C(C)N(Cc3ccco3)C(C)=C2)C(=O)N(CC)C1=S	.	.	.	.	.	.	/	/
CN1CCN(Cc2cc(C(C)(C)C)c(O)c(C(C)(C)C)c2)CC1	26	.	.	.	.	.	/	/	ARFGAP1 confirm=.
COP(=O)(C(=O)Nc1ccccc1)C(CC(C)C)NC(=O)OCc1ccccc1 (stereo not drawn)	/	.	.	/	.	.	/	/
C#CCCC[C@@H]1OC(=O)CNC(=O)C([C@@H](C)CC)NC(=O)[C@@H]2CCCN2C(=O)C([C@@H](C)CC)OC(=O)[C@H](Cc2ccccc2)N(C)C(=O)[C@H](C(C)C)NC(=O)C1(C)C (stereo partly drawn)	.	.	43	.	15	.	.	.
CCC1C(C#N)=C(N)Oc2c1c(=O)oc1ccccc21 (stereo not drawn)	.	.	.	.	.	.	/	/
COC(=O)C1=C(c2ccc(F)cc2OCc2ccccc2)C[C@@H]2CC[C@H]1N2C(=O)NCCOc1ccccc1Cl	.	.	.	.	16	.	.	.
CCN1C(=O)C(=C/C=C/c2ccco2)C(=O)N(CC)C1=S	.	.	30	28	.	39	/	/	ASAP1 inh confirm=.;IN multimer up=.;TR-FRET interf=.;LEDGF integ conf=51
CCOP(=O)(OCC)C(O)c1cccc([N+](=O)[O-])c1 (stereo not drawn)	26	.	.	.	.	.	/	/	ARFGAP1 confirm=.
O=C(COc1ccc(Cl)cc1)NCCc1cnc[nH]1	.	.	.	.	52	.	.	.
O=C1CC[C@@]2(O)[C@H]3Cc4ccc(O)c5c4[C@@]2(CCN3CC2CC2)C1O5 (stereo partly drawn)	.	.	.	.	.	.	/	/
COC(=O)C1=C(c2c(C)noc2C)C[C@@H]2CC[C@H]1N2C(=O)N1CCC(O)CC1	.	.	.	.	28	.	.	.
Cc1ccccc1CCC[C@H](CC1CCCCC1)CN(C)C(=O)Oc1ccccc1	/	.	.	/	.	.	/	/
CO[C@H]([C@H](C)/C=C/N(C)C=O)[C@@H](C)C(=O)CC[C@H](C)[C@H](O)[C@H](C)[C@H]1OC(=O)/C=C/C(C)=C/[C@H](O)[C@H](OC)C[C@@H]2C=CC[C@@H](C[C@H](OC)[C@@H](CO)[C@@H](OC)C[C@@H](OC)[C@@H]1C)O2	/	.	.	/	.	.	/	/
Cc1ccc2ccccc2c1NC(=O)CNC1CCCCC1	.	.	.	.	18	.	.	.
CCOCCCn1c(N)c(C(=O)Nc2sc3c(c2C(=O)OC)CCCC3)c2nc3ccccc3nc21	25	70	.	34	14	31	.	.	ASAP1 inh confirm=.;ARFGAP1 confirm=.;TDP2 inh conf=.;IN multimer up=.;TR-FRET interf=.;LEDGF integ conf=.
Cc1ccc(-c2cc(-c3ccccc3)cc(-c3ccccc3)[n+]2-c2ccccc2C(=O)O)cc1	.	.	21	.	19	.	.	28
c1cncc(-c2ccc3n2Cc2cnnn2-c2ccccc2-3)c1	/	.	.	/	.	.	/	/
CC[C@H](C(N)=O)N1CCCC1=O	/	.	.	/	.	.	/	/
COC1C(C)OC(OC2CC(C)(O)Cc3cc4c(c(O)c32)C(=O)c2c(O)cc3c(c2C4=O)OC2OC3(C)C(O)C(N(C)C)C2O)C(OC)C1(C)OC (stereo not drawn)	.	.	97	.	107	.	102	109
COc1ccc2c3c([nH]c2c1)[C@H](C=C(C)C)N1C(=O)[C@@H]2CCCN2C(=O)[C@@H]1C3	/	.	.	/	.	.	/	/
CC(C)C(NC(=O)OCc1ccccc1)P(=O)(Oc1ccccc1)Oc1ccccc1 (stereo not drawn)	/	.	.	/	.	.	/	/
O=C(O)C1CN2CCC1CC2 (stereo not drawn)	.	.	.	.	14	.	.	.
N#CC1c2ccccc2-n2nncc2CN1C(=O)c1ccc([N+](=O)[O-])o1 (stereo not drawn)	/	.	.	/	.	.	/	/
Cn1c(O)c(/C=C2\C=Nc3ccccc32)c(=O)n(C)c1=O	.	.	.	.	.	.	/	/

Source: PubChem BioAssay
